This is a sample that favours compounds with a hit; in the whole collection about 4.1% have one here.
NS3 helicase inh = blocks Hepatitis C virus NS3 helicase unwinding. NS3 helicase DNA unwinding, Cy5 molecular beacon fluorescence. actives 0.56% (n = 290,000). inhibition, % at 10.9 µM;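 active = inhibition above the mean of all tested compounds plus 3 SD, set per campaign, cut at about 35% in these data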;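 note: 0% = DMSO wells and 100% = thioflavine S control wells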
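System: HCV NS3 helicase fragment; control set: DMSO and thioflavine S; technique: Cy5 fluorescence at 0 and 60 min, beacon hairpin quenching; reagent: beacon DNA duplex substrate plus ATP; replicates: singlicate; schedule: 1 h reaction at 25 °C, ATP-initiated; medium: MOPS buffer pH 6.5 with MgCl2, DTT, Tween20, BSA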
MEKK2mut PB1 HTS = signal of MEK5 binding to mutant human MEKK2 PB1 domain; bead flow cytometry, Alexa488-MEK5 binding to MEKK2 mutant; percent response, % at 10 µM; actives 0.35% (n = 290,000); AID 1530; in the data active = percent response above about 24%, passing the limit was not always enough
MEKK2wt PB1 HTS = raises or lowers MEK5 binding to wildtype human MEKK2 PB1 domain; Q9Y2U5; bead flow cytometry, Alexa488-MEK5 binding to MEKK2 WT; actives lie on both sides; binding response (% of control), % at 10 µM; actives 1.1% (n = 290,000); in the data active = binding response below about 67% or above about 130%
DNA FID counter = counter-screen for HCV NS3 helicase inhibitors: DNA intercalator displacement. actives 0.17% (n = 290,000). AID 1845. DNA fluorescent intercalator displacement, fluorescence. inhibition, % at 7.9 µM; in the data active = inhibition above about 37%;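 note: 0% = vehicle and 100% = reference compound; higher means more ethidium bromide displaced from hairpin DNA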
T cruzi repl = T. cruzi replication inhibition; T. cruzi beta-gal in NIH3T3, luminescence, 90 h; inhibition, % (concentration not given with the values); actives 1.4% (n = 300,000);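 active = mean inhibition across valid replicates above about 55%, limit read from the data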;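 note: signal also drops with host cell toxicity which is not excluded here; 0% = plate median of DMSO wells and 100% = zero luminescence signal; higher percent means less beta-gal luminescence so fewer parasites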
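compound dosing = single 50 nL compound addition per well in DMSO | material = NIH/3T3 host cells with β-galactosidase reporter T. cruzi | input = 5,000 host fibroblasts per well | timing = ≥90 h infection period, 3 h prior cell attachment | read-out basis = percent inhibition of parasite-derived β-gal signal | detection = GalScreen β-gal luminescence, detergent lysis, 60 min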
MEKK3 PB1 HTS = modulators (inhibitors or enhancers) of MEK5 binding to human MEKK3 PB1 domain | Q99759 | bead-based flow cytometry, Alexa488-MEK5 binding to MEKK3; actives lie on both sides; 0 = blocked by unlabeled MEK5, 100 = vehicle | binding response (% of control), % at 10 µM | actives 1.4% (n = 290,000) | AID 1529;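 active = binding response more than 3 SD above or below the average of its plate-row segment, actives on both sides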;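 note: Alexa488 bead fluorescence after subtracting the streptavidin-only scavenger bead signal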
Target sequence (Q99759 whole entry, looked up, the tested form may be a part): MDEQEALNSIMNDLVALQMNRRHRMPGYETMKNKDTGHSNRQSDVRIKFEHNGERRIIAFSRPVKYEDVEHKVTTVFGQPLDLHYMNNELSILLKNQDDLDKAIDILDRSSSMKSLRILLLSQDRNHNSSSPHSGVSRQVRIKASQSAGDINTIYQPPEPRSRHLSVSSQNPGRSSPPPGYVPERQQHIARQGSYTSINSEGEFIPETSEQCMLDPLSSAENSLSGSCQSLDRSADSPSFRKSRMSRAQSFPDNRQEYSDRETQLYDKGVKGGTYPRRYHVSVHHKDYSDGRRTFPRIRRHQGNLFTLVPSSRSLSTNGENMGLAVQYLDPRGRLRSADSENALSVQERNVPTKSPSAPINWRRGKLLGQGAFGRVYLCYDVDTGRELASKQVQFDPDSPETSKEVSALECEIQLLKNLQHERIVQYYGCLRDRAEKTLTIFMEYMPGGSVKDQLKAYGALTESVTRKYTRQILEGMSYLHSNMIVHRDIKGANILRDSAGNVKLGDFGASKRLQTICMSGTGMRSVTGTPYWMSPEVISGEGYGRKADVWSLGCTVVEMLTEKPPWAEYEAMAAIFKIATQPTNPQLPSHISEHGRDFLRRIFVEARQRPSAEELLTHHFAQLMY
MEKK2wt confirm = raises or lowers MEK5 binding to wildtype human MEKK2, retest; actives 2.4% (n = 5,900); bead flow cytometry, Alexa488-MEK5 binding to MEKK2 WT; actives lie on both sides; shares compounds with MEKK3 PB1 HTS; binding response (% of control), % at 10 µM; in the data active = binding response below about 16% or above about 210%; inactive = in between
MEKK2mut-MEK5 = signal of MEK5 binding to mutant human MEKK2, retest | shares compounds with MEKK3 PB1 HTS | bead flow cytometry, Alexa488-MEK5 binding to MEKK2 mutant | percent response, % at 10 µM | actives 2% (n = 5,900) | AID 1893; in the data active = percent response mostly above about 71%, no sharp cut-off; inactive = mostly below about 38%;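 note: higher means compound restores mutant binding toward wildtype level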
MEKK3 confirm = confirmation of inhibitors of MEK5 binding to human MEKK3; shares compounds with MEKK3 PB1 HTS; bead flow cytometry, Alexa488-MEK5 binding to MEKK3; stronger effect = lower value; binding response (% of control), % at 10 µM; actives 1.8% (n = 5,900); AID 1894;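 active = binding response below 72% of control, or above a set upper limit, though filed actives all read lower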;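 note: 100% = DMSO only wells and 0% = binding blocked by excess unlabeled MEK5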
Starred values were filed as active, the others as inactive; . = no result shown; [ ] = another dose, or the depositor's remark.

SMILES	NS3 helicase inh	MEKK2mut PB1 HTS	MEKK2wt PB1 HTS	DNA FID counter	T cruzi repl	MEKK3 PB1 HTS	MEKK2wt confirm	MEKK2mut-MEK5	MEKK3 confirm
CN(CC(=O)Nc1cccc(F)c1)C(=O)CCCNC(=O)c1ccc(Cl)cc1	.	.	.	.	-4.3	.	.	.	.
O=C(COC(=O)C1=COCCO1)NCc1ccc(Cl)cc1	5.1	-26.0	86.0	-0.3	-14.2	86.0	.	.	.
O=C(NC(=S)N1CCN(Cc2ccc3c(c2)OCO3)CC1)c1ccc(Cl)cc1	-9.4	55.0*	121.0	-14.1	6.0	104.0	106.0	4.0	105.0
CCCCn1c(SCc2nc3ccccc3s2)nc2ccccc2c1=O	-5.0	13.0	124.0	-8.8	13.8	104.0	.	.	.
Cc1ccc(NC(=O)C(=O)NCCOc2ccc(Cl)cc2)c(C)c1	-1.2	0.0	106.0	-3.6	-14.0	128.0*	98.0	-1.0	102.0
O=C1/C(=C/c2cccs2)N=C(c2cccs2)N1Nc1ccccc1	-7.9	-16.0	57.0*[inhibitor]	-1.6	22.3	88.0	78.0	-8.0	103.0
COC(=O)N/N=C/c1cn(CCOc2ccccc2)c2ccccc12	-13.2	-38.0	-17.0*[inhibitor]	-16.0	8.8	-1.0*[inhibitor]	97.0	-7.0	102.0
CS(=O)(=O)c1nc2c(cc1C#N)CCCC2	-11.2	-4.0	96.0	3.4	-8.2	91.0	.	.	.
COc1ccccc1CNC(=O)CSc1ccc(C)cc1	-7.3	2.0	112.0	-6.9	-5.5	145.0*	103.0	2.0	102.0
O=C(/C=C/Nc1ccc(Cc2ccc(N/C=C/C(=O)C(F)(F)F)cc2)cc1)C(F)(F)F	-1.5	0.0	102.0	-0.3	2.3	134.0*	103.0	0.0	102.0
CC(C)(C)c1ccc(-c2nnc(NC(=O)c3ccccc3)s2)cc1	6.3	-4.0	91.0	2.5	1.3	97.0	.	.	.
On1nnc2c3ccccc3c3ccccc3c21	6.9	-14.0	92.0	3.7	-4.2	98.0	.	.	.
COc1ccc(S(=O)(=O)NCC(=O)N(CC(=O)NCC2CCCO2)c2c(C)cccc2C)cc1 (stereo not drawn)	-3.3	3.0	103.0	-31.2	.	102.0	.	.	.
O=C(c1sc(N2CCOCC2)nc1-c1ccccc1)N1CCCCC1	1.1	0.0	104.0	-40.6	2.9	131.0*	98.0	4.0	104.0
CCCCC(c1nnnn1CC1CCCO1)N1CCN(c2cccc(C)c2C)CC1 (stereo not drawn)	3.0	18.0	109.0	-23.8	33.1	104.0	.	.	.
CCOC(=O)c1c(NC(=O)Cn2cnc([N+](=O)[O-])n2)sc2c1CCCC2	-12.7	4.0	103.0	5.0	63.8*	130.0*	99.0	3.0	103.0
C/C(Cn1nnc2ccccc21)=N\OC(=O)c1ccccc1C	6.4	1.0	104.0	-18.2	-0.6	138.0*	106.0	6.0	106.0
COCCn1nnnc1C(c1ccc(OC)cc1)N1CCN(c2ccccc2F)CC1 (stereo not drawn)	-13.1	8.0	118.0	-28.0	-5.3	122.0*	112.0	3.0	102.0
O=[N+]([O-])c1cc(Cl)ccc1N1CCN(c2cccc(C(F)(F)F)c2)CC1	0.9	14.0	138.0*	0.9	37.7	103.0	110.0	4.0	103.0
O=C(Nc1cccc([N+](=O)[O-])c1)c1ccncc1	1.8	-1.0	101.0	-0.5	2.8	141.0*	98.0	-5.0	100.0
O=C(c1ccco1)N1CCN(Cc2nc3cc(Cl)ccc3c(=O)[nH]2)CC1	18.9	-10.0	83.0	-11.4	-5.4	104.0	.	.	.
CCN1CCN(c2cc(C)c3cc(NC(=S)NCCCOC)ccc3n2)CC1	-11.0	9.0	120.0	1.9	-20.0	104.0	.	.	.
c1ccc(-c2nc(N3CCOCC3)sc2-c2ccccc2)cc1	-16.7	5.0	102.0	-31.9	30.3	102.0	.	.	.
COc1ccc(CCNC(=O)COc2ncnc3cc([N+](=O)[O-])ccc23)cc1	-7.5	10.0	103.0	8.0	30.5	101.0	.	.	.
CNC(=O)c1cc2ccccc2o1	-8.6	7.0	119.0	-4.2	-23.4	124.0*	91.0	-6.0	90.0
SMILES	NS3 helicase inh	MEKK2mut PB1 HTS	MEKK2wt PB1 HTS	DNA FID counter	T cruzi repl	MEKK3 PB1 HTS	MEKK2wt confirm	MEKK2mut-MEK5	MEKK3 confirm
CCN(CC)c1ccc(/C=N/NS(=O)(=O)c2ccc(CNC(C)=O)cc2)cc1	6.5	0.0	109.0	-0.6	-2.3	145.0*	98.0	-4.0	100.0
CC(=O)Nc1ccc(NC(=O)CSc2nc3[nH]ncc3c(=O)n2-c2ccccc2)cc1	-5.9	4.0	103.0	-16.8	-10.0	98.0	.	.	.
NCCCCCCNS(=O)(=O)c1cccc2c(Cl)cccc12	.	10.0	140.0*	.	-6.9	116.0	112.0	2.0	98.0
CCC(=O)N(C)CCc1cc2c(c(OC)c1/C=N/NC(=O)c1ccc(Br)cc1)OCO2	3.5	0.0	99.0	-9.6	4.1	131.0*	67.0	-10.0	85.0
Oc1ccccc1-c1nnc(-c2ccc(C(F)(F)F)cc2)o1	4.5	-5.0	82.0	-4.0	-8.4	81.0*[inhibitor]	101.0	-3.0	102.0
CNC(=S)N1CCn2cccc2C1c1cc(OC)c(OC)c(OC)c1 (stereo not drawn)	-5.1	-3.0	81.0	1.3	-5.2	57.0*[inhibitor]	96.0	-3.0	99.0
CCN1CCCC1CNc1ncnc2c1[nH]c1ccc(Cl)cc12 (stereo not drawn)	-31.4	35.0*	125.0	27.7	31.8	101.0	119.0	4.0	90.0
Cc1ccc(C2=NN(S(C)(=O)=O)C(c3ccc4nccnc4c3)C2)cc1 (stereo not drawn)	-2.9	6.0	3.0*[inhibitor]	-8.7	-14.9	94.0	92.0	-11.0	89.0
NC1=NC(c2ccc(Cl)cc2)C(C(=O)c2ccccc2)N1 (stereo not drawn)	1.3	-19.0	98.0	-5.0	-5.5	92.0	.	.	.
CCC(=O)c1ccc(OCC(=O)N2CCc3cc(OC)c(OC)cc3C2)cc1	-4.0	14.0	110.0	-27.0	.	103.0	.	.	.
O=C(Cn1ncc2c([nH]c3ccccc32)c1=O)NCC1CCN(Cc2ccccc2F)CC1	-9.3	2.0	111.0	3.5	33.1	101.0	.	.	.
